Calls of active or inactive are those of the source. The calls are words filed in the database; no cut-off is given here.
Assays:
Homo sapiens [1] = species on record: Homo sapiens; assay: Ratio IC50 for inhibition of BRD4-BD2 (unknown origin) over inhibition of His9-tagged BRD4-BD1 (unknown origin)
Homo sapiens [2] = species on record: Homo sapiens; assay: Ratio IC50 for inhibition of BRD3-BD2 (unknown origin) over inhibition of His9-tagged BRD4-BD1 (unknown origin)
Homo sapiens [3] = species on record: Homo sapiens; assay: Ratio IC50 for inhibition of BRD3-BD1 (unknown origin) over inhibition of His9-tagged BRD4-BD1 (unknown origin)
Homo sapiens [4] = species on record: Homo sapiens; assay: Ratio IC50 for inhibition of BRD2-BD1 (unknown origin) over inhibition of His9-tagged BRD4-BD1 (unknown origin)
Homo sapiens [5] = species on record: Homo sapiens; assay: Ratio IC50 for inhibition of BRD2-BD2 (unknown origin) over inhibition of His9-tagged BRD4-BD1 (unknown origin)
[6] = molecular target: T1, Protein cereblon/Bromodomain-containing protein 4 (Homo sapiens, UniProt O60885+Q96SW2); assay: Binding affinity to GST-tagged CRBN/6xHis-tagged BRD4-BD2 (unknown origin) assessed as induction of dimerization of CRBN/BRD4-BD2 measured by TR-FRET assay; assay type: protein assay
T1 sequence (Q96SW2 whole entry, looked up, other chains not shown): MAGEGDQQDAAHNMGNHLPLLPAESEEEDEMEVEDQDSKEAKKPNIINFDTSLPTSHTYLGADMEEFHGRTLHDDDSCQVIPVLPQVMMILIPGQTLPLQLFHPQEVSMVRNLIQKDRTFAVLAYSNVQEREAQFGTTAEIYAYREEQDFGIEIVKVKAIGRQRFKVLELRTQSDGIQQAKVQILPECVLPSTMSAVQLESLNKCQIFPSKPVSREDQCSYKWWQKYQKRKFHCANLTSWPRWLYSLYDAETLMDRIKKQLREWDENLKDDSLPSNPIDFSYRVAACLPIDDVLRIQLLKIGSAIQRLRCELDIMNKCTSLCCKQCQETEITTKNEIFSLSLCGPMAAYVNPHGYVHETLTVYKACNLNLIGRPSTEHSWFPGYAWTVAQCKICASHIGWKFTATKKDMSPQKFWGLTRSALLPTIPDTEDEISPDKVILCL

[7] = molecular target: T1, Protein cereblon/Bromodomain-containing protein 4; assay: Binding affinity to GST-tagged CRBN/6xHis-tagged BRD4-BD1 (unknown origin) assessed as induction of dimerization of CRBN/BRD4-BD1 measured by TR-FRET assay; assay type: protein assay
[8] = molecular target: T1, Protein cereblon/Bromodomain-containing protein 4; assay: Protac activity at Halo-tagged CRBN/BRD4-BD1-NanoLuc fusion protein expressed in human HEK293T cells assessed as induction of BRD4-BD1 degradation at 0.2 uM measured by NanoBRET assay; assay type: cell-based
[9] = molecular target: T1, Protein cereblon/Bromodomain-containing protein 4; assay: Protac activity at CRBN/BRD4-BD1 in human MM1.S cells assessed as induction of BRD4-BD1 degradation measured at 1 uM in presence of 0.01 to 1 uM iBET-BD2 measured by Western blot analysis; assay type: cell-based
In short: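 Rescue experiment in MM.1S cells: the degrader was co-treated with a pan-BD1 inhibitor, the proteasome inhibitor MG132, the neddylation inhibitor MLN4924 or the pan-BD2 inhibitor iBET-BD2. BRD4 was then read by western blot against an untreated control on the same gel.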

MM1.S = assay: Cytotoxicity against human MM1.S cells assessed as downregulation of cMyc expression; assay type: toxicity, cell-based
[10] = molecular target: T1, Protein cereblon/Bromodomain-containing protein 4; assay: Protac activity at CRBN/BRD4-BD1 in human MM1.S cells assessed as induction of BRD4-BD1 degradation measured at 5 uM after 8 hrs by western blot analysis; assay type: cell-based
In short: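 Time-course study in MM.1S cells with BRD4 levels followed by western blot at successive time points. BRD2, BRD3 and cMyc were also probed.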

[11] = molecular target: T1, Protein cereblon/Bromodomain-containing protein 4; assay: Binding affinity to GST-tagged CRBN/6xHis-tagged BRD4-BD1 (unknown origin) assessed as induction of dimerization of CRBN/BRD4-BD1 at 4.6 nM measured by TR-FRET assay; assay type: protein assay
[12] = molecular target: T1, Protein cereblon/Bromodomain-containing protein 4; assay: Protac activity at CRBN/BRD4-BD1 in human MM1.S cells assessed as induction of BRD4-BD1 degradation measured after 24 hrs by western blot analysis relative to control; assay type: cell-based
In short: (§1)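 MM.1S cells were treated for 24 h, and BRD4 was probed by western blot. Band densitometry was quantified from three biological replicate blots.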

[13] = molecular target: T1, Protein cereblon/Bromodomain-containing protein 4; assay: Protac activity at CRBN/BRD4-BD1 in human MM1.S cells assessed as induction of BRD4-BD1 degradation measured after 24 hrs by western blot analysis; assay type: cell-based; in short: as §1
[14] = molecular target: T1, Protein cereblon/Bromodomain-containing protein 4; assay: Binding affinity to GST-tagged CRBN/6xHis-tagged BRD4-BD1 (unknown origin) assessed as ternary complex formation measured by TR-FRET assay; assay type: protein assay
[15] = molecular target: T2, Bromodomain-containing protein 3 (Homo sapiens, UniProt Q15059); assay: Inhibition of BRD3-BD1 (unknown origin) measured by AlphaScreen assay
T2 sequence (Q15059 whole entry): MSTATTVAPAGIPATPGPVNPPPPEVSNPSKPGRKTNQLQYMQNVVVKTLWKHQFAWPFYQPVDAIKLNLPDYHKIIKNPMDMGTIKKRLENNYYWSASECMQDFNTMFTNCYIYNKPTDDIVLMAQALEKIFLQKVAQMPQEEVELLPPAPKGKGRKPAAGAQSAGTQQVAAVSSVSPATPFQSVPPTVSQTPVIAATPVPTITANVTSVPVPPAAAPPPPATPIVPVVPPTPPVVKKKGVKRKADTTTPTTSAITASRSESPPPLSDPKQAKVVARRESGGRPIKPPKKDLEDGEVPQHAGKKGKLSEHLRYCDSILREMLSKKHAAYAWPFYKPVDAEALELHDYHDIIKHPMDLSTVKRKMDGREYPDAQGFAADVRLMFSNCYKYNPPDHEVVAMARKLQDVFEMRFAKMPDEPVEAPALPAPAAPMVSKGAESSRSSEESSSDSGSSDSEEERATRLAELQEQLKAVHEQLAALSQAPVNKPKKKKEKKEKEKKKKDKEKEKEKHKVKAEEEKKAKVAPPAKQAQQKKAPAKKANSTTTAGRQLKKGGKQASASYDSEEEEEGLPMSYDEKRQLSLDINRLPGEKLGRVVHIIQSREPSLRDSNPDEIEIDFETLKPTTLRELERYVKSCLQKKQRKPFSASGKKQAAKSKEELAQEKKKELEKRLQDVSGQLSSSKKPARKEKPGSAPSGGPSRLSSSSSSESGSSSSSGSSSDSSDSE
In short: (§2)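 Commercial AlphaScreen displacement assay run by an outside service on a panel of BET bromodomains. Values are the means of duplicate experiments.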

[16] = molecular target: T3, Bromodomain-containing protein 2 (Homo sapiens, UniProt P25440); assay: Inhibition of BRD2-BD1 (unknown origin) measured by AlphaScreen assay; in short: as §2
T3 sequence (P25440 whole entry): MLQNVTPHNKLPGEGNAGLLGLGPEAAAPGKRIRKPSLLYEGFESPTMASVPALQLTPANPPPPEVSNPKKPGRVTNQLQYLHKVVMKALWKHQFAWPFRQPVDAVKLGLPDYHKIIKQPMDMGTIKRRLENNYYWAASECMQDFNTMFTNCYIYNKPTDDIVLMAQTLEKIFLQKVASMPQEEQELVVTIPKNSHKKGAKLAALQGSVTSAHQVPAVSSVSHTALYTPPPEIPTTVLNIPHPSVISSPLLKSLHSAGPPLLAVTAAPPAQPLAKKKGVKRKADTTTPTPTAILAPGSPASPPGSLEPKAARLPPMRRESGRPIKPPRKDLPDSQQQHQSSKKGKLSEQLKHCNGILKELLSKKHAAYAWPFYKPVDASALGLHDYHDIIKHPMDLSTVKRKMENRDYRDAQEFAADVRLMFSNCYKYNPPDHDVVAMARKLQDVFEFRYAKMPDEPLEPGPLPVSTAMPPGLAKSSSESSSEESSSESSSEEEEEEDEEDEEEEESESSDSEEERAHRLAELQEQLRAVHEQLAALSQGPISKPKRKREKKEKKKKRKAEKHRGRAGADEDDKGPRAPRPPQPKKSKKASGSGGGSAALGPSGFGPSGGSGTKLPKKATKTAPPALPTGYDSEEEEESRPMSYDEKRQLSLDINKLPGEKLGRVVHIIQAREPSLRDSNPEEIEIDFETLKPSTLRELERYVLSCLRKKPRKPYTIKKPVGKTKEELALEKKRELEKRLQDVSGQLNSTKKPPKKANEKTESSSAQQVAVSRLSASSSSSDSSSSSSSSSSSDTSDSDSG

[17] = molecular target: T3, Bromodomain-containing protein 2; assay: Inhibition of BRD2-BD2 (unknown origin) measured by AlphaScreen assay; in short: as §2
[18] = molecular target: T2, Bromodomain-containing protein 3; assay: Inhibition of BRD3-BD2 (unknown origin) measured by AlphaScreen assay; in short: as §2

SMILES: Cc1cc(C)cc(Nc2nccc(-c3c(-c4ccc(C(F)(F)F)cc4)ncn3C3CCN(CCN)CC3)n2)c1
- Ratio IC50 (Homo sapiens [1]): 9
- Ratio IC50 (Homo sapiens [2]): 9
- Ratio IC50 (Homo sapiens [3]): 9
- Ratio IC50 (Homo sapiens [4]): 9
- Ratio IC50 (Homo sapiens [5]): 9

SMILES: Cc1cc(C)cc(Nc2nccc(-c3c(-c4ccc(F)cc4)ncn3C3CCNCC3)n2)c1
- Ratio IC50 (Homo sapiens [2]): 6
- Ratio IC50 (Homo sapiens [3]): 6
- Ratio IC50 (Homo sapiens [5]): 6

SMILES: Cc1sc2c(c1C)C(c1ccc(Cl)cc1)=N[C@@H](CC(=O)NCCCCNC(=O)COc1cccc3c1C(=O)N(C1CCC(=O)NC1=O)C3=O)c1nnc(C)n1-2 (some centres not stated)
- Activity [6]: Active
- Activity [7]: Active

SMILES: Cc1ccc(C(C)C)cc1Oc1nccc(-c2c(-c3ccc(C(F)(F)F)cc3)ncn2C2CCN(CCOCCOCCNC(=O)COc3cccc4c3C(=O)N(C3CCC(=O)NC3=O)C4=O)CC2)n1 (configuration not stated)
- Activity [8]: Active
- Activity [9]: Active
- Activity (MM1.S): Non-Toxic
- Activity [10]: Active
- Activity [11]: Active
- Activity [12]: 77%
- DC50 [13]: 280 nM
- Activity [14]: Active

SMILES: Cc1ccc(C(C)C)cc1Oc1nccc(-c2c(-c3ccc(C(F)(F)F)cc3)ncn2C2CCNCC2)n1
- IC50 [15]: 1000 nM
- IC50 [16]: 280 nM
- IC50 [17]: 7100 nM
- IC50 [18]: 75000 nM

Source: ChEMBL document CHEMBL5108081, “Development of an N-Terminal BRD4 Bromodomain-Targeted Degrader” (ACS Med Chem Lett, 2022)
